Measurements taken from ChEMBL document CHEMBL3400062, “Synthesis of novel C5-curcuminoid-fatty acid conjugates and mechanistic investigation of their anticancer activity” (Bioorg Med Chem Lett, 2015).
Values after ≈ are worked out from the molar mass of the structure shown.

Legend:
[1] = Cytotoxicity against human CCL229 cells after 3 days by MTT assay; assay type: functional, cell-based; details: CCL229, 72 h
Summary of the method: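 CCL-229 colon cancer cells grown in F12K medium (2 mM L-glutamine, 1500 mg/L sodium bicarbonate), seeded at 10,000 cells/well. Compounds added at final 5–500 µg/mL. Incubation 3 days at 37°C, humidified 5% CO2. Viability read by MTT. IC50 is the concentration giving 50% viability, taken from dose-response curves. Triplicate, mean ± SEM.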

[2] = target: Nuclear factor NF-kappa-B complex (Homo sapiens) (UniProt Q00653+P19838+Q04206); experiment: Inhibition of TNFalpha-induced nuclear factor-kappa-B (unknown origin) expressed in HEK293 cells pre-incubated for 16 hrs followed by TNFalpha stimulation for 6 hrs by luciferase reporter gene assay; assay type: cell-based
Summary of the method: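 NFκB reporter HEK293 cells seeded at 30,000/well in assay medium without hygromycin B and allowed to reattach overnight at 37°C, 5% CO2. Compound dilutions added for 16 h (DMSO in untreated and cell-free controls). Mouse TNFα 5 ng/mL then added for 6 h. Cells lysed with one-step luciferase reagent about 15 min at room temperature, luminescence read. Non-linear regression; triplicate, mean ± SEM.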

[3] = tested on: PBMC; experiment: Cytotoxicity against human PBMC after 3 days by MTT assay; assay type: cell-based; details: 72 h
Summary of the method: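 PBMCs from healthy volunteers cultured in IL-2-supplemented medium, seeded at 4×10^5–5×10^4 cells/well. Compounds added at final 2–100 µg/mL. Incubation 3 days at 37°C, humidified 5% CO2, then MTT read-out. IC50 is the concentration giving 50% viability, from dose-response curves. Triplicate, mean ± SEM.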

[4] = tested on: COLO 205; experiment: Induction of mitochondrial membrane permeabilization in human COLO205 cells at 7.4 ug/ml by JC1 dye based staining method (reference value: 14%); assay type: functional
Summary of the method: (§1)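 COLO-205 cells, 1×10^6 per sample, exposed under the same conditions and controls as the annexin assay (camptothecin, DMSO). Then labelled with JC-1 at 200 μg/ml and scored for % cells with permeabilized mitochondrial membranes. Triplicate.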

[5] = tested on: COLO 205; experiment: Induction of apoptosis in human COLO205 cells at 7.4 ug/ml after 24 hrs by propidium iodide and annexin V staining method (reference value: 14.3%); assay type: functional
[6] = tested on: COLO 205; experiment: Induction of apoptosis in human COLO205 cells assessed as caspase-3 activation at 7.4 ug/ml by FLICA staining based method; assay type: functional
Summary of the method: (§2)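 COLO-205 cells exposed under the annexin assay conditions (24 h; camptothecin and DMSO controls). Cells harvested and stained with fluorescent labelled inhibitors of caspases (FLICA) for active caspase 3/7, scored as % positive cells. Triplicate.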

[7] = target: T1, DNA topoisomerase 1 (Homo sapiens) (UniProt P11387); experiment: Inhibition of human DNA topoisomerase 1 using pHOT1 supercoiled DNA substrate incubated for 30 mins by ethidium bromide staining based gel electrophoresis method
T1 sequence (whole entry): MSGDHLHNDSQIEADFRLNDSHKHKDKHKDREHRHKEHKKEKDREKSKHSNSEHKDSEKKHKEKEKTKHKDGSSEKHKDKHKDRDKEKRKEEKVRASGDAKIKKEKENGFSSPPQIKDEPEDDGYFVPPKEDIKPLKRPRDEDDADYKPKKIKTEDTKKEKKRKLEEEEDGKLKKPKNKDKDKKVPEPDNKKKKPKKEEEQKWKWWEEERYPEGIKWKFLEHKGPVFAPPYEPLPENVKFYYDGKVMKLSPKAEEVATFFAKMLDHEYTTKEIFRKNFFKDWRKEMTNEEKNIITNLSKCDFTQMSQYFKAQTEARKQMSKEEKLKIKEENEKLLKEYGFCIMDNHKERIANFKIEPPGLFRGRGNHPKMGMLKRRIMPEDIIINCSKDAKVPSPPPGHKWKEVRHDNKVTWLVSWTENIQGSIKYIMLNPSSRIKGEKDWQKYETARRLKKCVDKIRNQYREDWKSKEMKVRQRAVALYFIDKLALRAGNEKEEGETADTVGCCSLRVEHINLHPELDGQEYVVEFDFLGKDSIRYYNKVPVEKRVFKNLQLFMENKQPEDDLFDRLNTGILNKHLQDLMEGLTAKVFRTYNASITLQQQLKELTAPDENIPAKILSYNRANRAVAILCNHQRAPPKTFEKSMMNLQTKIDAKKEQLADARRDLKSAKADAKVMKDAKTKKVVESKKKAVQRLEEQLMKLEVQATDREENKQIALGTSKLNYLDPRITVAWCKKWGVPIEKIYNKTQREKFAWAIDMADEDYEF
Summary of the method: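 Human DNA topoisomerase I kit with pHOT1 supercoiled DNA substrate. Compounds dissolved in 50% DMSO and tested at 10–1,500 μg/mL. Reactions run 30 min at 37°C, stopped with 10% SDS, then proteinase K 0.05 mg/mL for 15 min at 37°C. Products resolved on 1% agarose gel at 72V, stained with ethidium bromide 1 h, destained 30 min. Triplicate.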

[8] = tested on: COLO 205; experiment: Induction of apoptosis in human COLO205 cells assessed as caspase-3 activation at 46 ug/ml by FLICA staining based method; assay type: functional; summary of the method: as §2
[9] = tested on: COLO 205; experiment: Induction of apoptosis in human COLO205 cells at 46 ug/ml after 24 hrs by propidium iodide and annexin V staining method (reference value: 14.3%); assay type: functional
[10] = tested on: COLO 205; experiment: Induction of mitochondrial membrane permeabilization in human COLO205 cells at 46 ug/ml by JC1 dye based staining method (reference value: 14%); assay type: functional; summary of the method: as §1
[11] = tested on: COLO 205; experiment: Induction of mitochondrial membrane permeabilization in human COLO205 cells at 3.5 ug/ml by JC1 dye based staining method (reference value: 14%); assay type: functional
[12] = tested on: COLO 205; experiment: Induction of apoptosis in human COLO205 cells assessed as caspase-3 activation at 3.5 ug/ml by FLICA staining based method; assay type: functional
Summary of the method: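 COLO-205 cells treated as in the annexin assay (24 h exposure); cells harvested and stained with fluorescent labelled caspase inhibitors (FLICA) for active caspase 3/7; read as percent of cells with active caspase; triplicate runs.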

[13] = tested on: COLO 205; experiment: Induction of apoptosis in human COLO205 cells at 3.5 ug/ml after 24 hrs by propidium iodide and annexin V staining method (reference value: 14.3%); assay type: functional

Chain of Nuclear factor NF-kappa-B complex (Homo sapiens) (P19838 whole entry, looked up): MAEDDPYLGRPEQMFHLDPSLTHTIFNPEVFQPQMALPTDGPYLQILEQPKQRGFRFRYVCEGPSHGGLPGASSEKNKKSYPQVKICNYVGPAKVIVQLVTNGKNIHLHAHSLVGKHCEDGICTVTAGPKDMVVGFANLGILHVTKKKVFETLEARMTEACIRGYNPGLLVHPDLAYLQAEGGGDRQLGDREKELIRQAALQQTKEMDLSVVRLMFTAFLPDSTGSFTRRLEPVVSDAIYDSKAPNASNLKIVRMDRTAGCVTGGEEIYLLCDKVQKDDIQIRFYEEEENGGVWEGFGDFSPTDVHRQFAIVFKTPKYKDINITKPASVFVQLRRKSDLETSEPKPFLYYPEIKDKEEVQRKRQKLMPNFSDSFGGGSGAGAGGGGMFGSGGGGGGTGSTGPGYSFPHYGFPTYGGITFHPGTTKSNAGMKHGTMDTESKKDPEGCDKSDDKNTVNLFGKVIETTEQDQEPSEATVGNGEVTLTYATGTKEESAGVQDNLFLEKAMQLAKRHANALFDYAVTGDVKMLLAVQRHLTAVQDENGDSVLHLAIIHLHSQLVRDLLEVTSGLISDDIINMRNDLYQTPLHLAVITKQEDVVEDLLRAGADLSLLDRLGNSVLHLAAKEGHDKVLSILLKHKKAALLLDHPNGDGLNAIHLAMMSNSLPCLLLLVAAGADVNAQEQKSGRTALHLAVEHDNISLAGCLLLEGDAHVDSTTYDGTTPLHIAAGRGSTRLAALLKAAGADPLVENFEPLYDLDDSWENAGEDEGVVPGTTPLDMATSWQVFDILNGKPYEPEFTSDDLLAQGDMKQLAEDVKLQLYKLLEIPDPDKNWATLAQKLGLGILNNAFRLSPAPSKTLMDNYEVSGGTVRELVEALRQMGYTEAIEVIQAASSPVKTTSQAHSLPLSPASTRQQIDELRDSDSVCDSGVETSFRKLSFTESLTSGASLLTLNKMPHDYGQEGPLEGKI
Chain of Nuclear factor NF-kappa-B complex (Homo sapiens) (Q00653 whole entry, looked up): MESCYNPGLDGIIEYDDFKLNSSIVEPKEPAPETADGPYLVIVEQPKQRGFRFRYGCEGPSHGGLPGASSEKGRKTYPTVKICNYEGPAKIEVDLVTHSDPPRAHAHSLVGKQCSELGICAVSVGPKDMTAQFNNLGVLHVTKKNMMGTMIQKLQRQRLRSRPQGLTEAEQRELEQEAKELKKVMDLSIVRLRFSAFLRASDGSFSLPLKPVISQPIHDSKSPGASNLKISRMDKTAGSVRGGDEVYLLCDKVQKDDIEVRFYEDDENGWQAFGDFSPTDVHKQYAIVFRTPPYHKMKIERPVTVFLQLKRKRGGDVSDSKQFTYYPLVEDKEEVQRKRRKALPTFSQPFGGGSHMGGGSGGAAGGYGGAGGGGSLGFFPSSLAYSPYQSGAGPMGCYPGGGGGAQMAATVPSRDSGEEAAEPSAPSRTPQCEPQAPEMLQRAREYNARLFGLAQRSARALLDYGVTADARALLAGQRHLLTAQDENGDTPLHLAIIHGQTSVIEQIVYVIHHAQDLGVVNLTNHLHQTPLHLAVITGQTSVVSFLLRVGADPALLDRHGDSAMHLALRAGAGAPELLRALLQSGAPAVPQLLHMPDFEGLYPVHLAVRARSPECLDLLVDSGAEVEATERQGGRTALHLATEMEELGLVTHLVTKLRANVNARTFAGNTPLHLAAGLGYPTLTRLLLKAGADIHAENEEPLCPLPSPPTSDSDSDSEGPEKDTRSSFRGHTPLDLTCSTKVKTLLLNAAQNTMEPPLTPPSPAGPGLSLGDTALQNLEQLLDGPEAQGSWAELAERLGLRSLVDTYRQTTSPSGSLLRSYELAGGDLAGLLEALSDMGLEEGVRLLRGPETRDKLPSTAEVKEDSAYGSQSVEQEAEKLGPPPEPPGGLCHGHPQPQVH
Chain of Nuclear factor NF-kappa-B complex (Homo sapiens) (Q04206 whole entry, looked up): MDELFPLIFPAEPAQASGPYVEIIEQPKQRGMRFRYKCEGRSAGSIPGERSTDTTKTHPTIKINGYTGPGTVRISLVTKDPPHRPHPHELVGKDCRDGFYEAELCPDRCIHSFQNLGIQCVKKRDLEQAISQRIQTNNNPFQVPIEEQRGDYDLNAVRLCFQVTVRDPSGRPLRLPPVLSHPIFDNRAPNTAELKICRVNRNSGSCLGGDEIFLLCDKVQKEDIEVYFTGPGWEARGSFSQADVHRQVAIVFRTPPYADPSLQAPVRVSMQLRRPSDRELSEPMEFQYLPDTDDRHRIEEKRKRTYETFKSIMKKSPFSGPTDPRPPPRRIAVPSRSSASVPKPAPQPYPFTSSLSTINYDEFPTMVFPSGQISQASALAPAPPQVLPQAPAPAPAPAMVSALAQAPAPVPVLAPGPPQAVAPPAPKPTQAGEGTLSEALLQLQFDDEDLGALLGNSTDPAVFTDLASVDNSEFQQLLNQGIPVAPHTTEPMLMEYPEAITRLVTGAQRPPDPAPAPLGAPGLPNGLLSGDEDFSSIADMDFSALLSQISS

SMILES	IC50 [1]	IC50 [3]	other results
CCCCCCCCCCCCCCCC(=O)Oc1cc(/C=C2\CCC/C(=C\c3ccc(OC)c(OC(=O)CCCCCCCCCCCCCCC)c3)C2=O)ccc1OC	130 µg/mL (≈ 154 µM)		
COc1cc(/C=C/C(=O)CC(=O)/C=C/c2ccc(O)c(OC)c2)ccc1O [CURCUMIN]	26.8 µg/mL (≈ 72.7 µM)	12.3 µg/mL (≈ 33.4 µM)	inhibition [2]: Dose-dependent effect; Activity [4]: 23%; Activity [5]: 27.5%; Activity [6]: 23.3%
CCCCCCCCCCCCCCCC(=O)Oc1cccc(/C=C/C(=O)/C=C/c2cccc(OC(=O)CCCCCCCCCCCCCCC)c2)c1	113 µg/mL (≈ 152 µM)		
CCCCCCCCCCCCCCCC(=O)Oc1ccc(/C=C2\CCC/C(=C\c3ccc(OC(=O)CCCCCCCCCCCCCCC)c(OC)c3)C2=O)cc1OC	139 µg/mL (≈ 165 µM)		
CCCCCCCCCC(=O)Oc1cccc(/C=C/C(=O)/C=C/c2cccc(OC(=O)CCCCCCCCC)c2)c1	22.5 µg/mL (≈ 39.1 µM)	35.9 µg/mL (≈ 62.5 µM)	MIC [7]: 50 µg/mL (≈ 87 µM); inhibition [2]: Dose-dependent effect; Activity [8]: 19.5%; Activity [9]: 27.5%; Activity [10]: 68%
CCCCCCCCCCCCCCCC(=O)Oc1cccc(/C=C2\CCC/C(=C\c3cccc(OC(=O)CCCCCCCCCCCCCCC)c3)C2=O)c1	29.3 µg/mL (≈ 37.4 µM)	36.3 µg/mL (≈ 46.3 µM)	MIC [7]: 250 µg/mL (≈ 319 µM)
CCCCCCCCCC(=O)Oc1cc(/C=C/C(=O)/C=C/c2ccc(OC)c(OC(=O)CCCCCCCCC)c2)ccc1OC	66 µg/mL (≈ 104 µM)		
CCCCCCCCCCCCCCCC(=O)Oc1cc(/C=C/C(=O)/C=C/c2ccc(OC)c(OC(=O)CCCCCCCCCCCCCCC)c2)ccc1OC	70.5 µg/mL (≈ 87.8 µM)		
CCCCCCCCCCCCCCCC(=O)Oc1ccc(/C=C/C(=O)/C=C/c2ccc(OC(=O)CCCCCCCCCCCCCCC)c(OC)c2)cc1OC	56.1 µg/mL (≈ 69.8 µM)	40.6 µg/mL (≈ 50.5 µM)	MIC [7]: 100 µg/mL (≈ 125 µM)
CCCCCCCCCC(=O)Oc1ccc(/C=C/C(=O)/C=C/c2ccc(OC(=O)CCCCCCCCC)cc2)cc1	180 µg/mL (≈ 313 µM)		
CCCCCCCCCC(=O)Oc1ccc(/C=C/C(=O)/C=C/c2ccc(OC(=O)CCCCCCCCC)c(OC)c2)cc1OC	143 µg/mL (≈ 225 µM)		
CC[C@@]1(O)C(=O)OCc2c1cc1n(c2=O)Cc2cc3ccccc3nc2-1 [CAMPTOTHECIN]			Activity [11]: 48.5%; Activity [12]: 30%; Activity [13]: 29%
